ChEMBL document CHEMBL4765431, “Novel phthalide derivatives: Synthesis and anti-inflammatory activity in vitro and in vivo” (Eur J Med Chem, 2020)
Active and inactive are the calls of the source.

Assays:
RAW264.7 [1] = test: Activation of Nrf2/HO-1 signalling pathway in mouse RAW264.7 cells assessed as increase in Nrf2 nuclear translocation at 0.5 to 2 uM preincubated for 1 hr followed by LPS stimulation and measured after 6 hrs by DAPI staining based fluorescence microscopic analysis; type: cell-based; settings: filed as activator, dose 0.5-2 µM, time 7.0 hrs
How it was run: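 Cells grown on glass coverslips, treated 1 h, then LPS 0.5 µg/mL for 6 h. Fixed in 4% paraformaldehyde 20 min at room temperature, blocked 1 h in TBS with 0.1% Triton X-100 and 5% BSA. Stained with anti-Nrf2 and FITC anti-rabbit IgG, nuclei with DAPI. Imaged by inverted fluorescence microscope.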

Rattus norvegicus [2] = test: Antiarthritic activity in Sprague-Dawley rat model of arthritis assessed as reduction in CFA-induced inflammatory cell infiltration at 20 mg/kg, ig administered daily for 28 days starting from 14 days post-immunization and measured every 3 days by H and E staining based histopathological analysis; type: functional, organism-based; settings: time 28.0 day
How it was run: (§1)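 AA rats (male SD, CFA intradermal into right hind paw) dosed intragastrically once daily at 20 or 40 mg/kg from day 14 to day 28. Killed after 29 days. Ankle joints fixed in 4% neutral buffered paraformaldehyde, decalcified in 10% EDTA, sectioned and H&E stained. Scored for synovial hyperplasia, inflammatory cell infiltration and cartilage destruction.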

RAW264.7 [3] = test: Inhibition of MAPK signalling activation in mouse RAW264.7 cells assessed as reduction in LPS-induced ERK phosphorylation at 0.5 to 2 uM preincubated for 1 hr followed by LPS stimulation by Western blotting analysis; type: cell-based; settings: dose 0.5-2 µM, TDE = time-dependent effect
How it was run: (§2)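 Pretreatment 1 h with 0.5–2 µM, then LPS 0.5 µg/mL for 30 min. p-IκB, IκB, p-p65, p65, ERK, JNK, p38 and their phosphorylated forms, plus β-actin, detected by Western blot (RIPA lysis, SDS-PAGE, PVDF, primary 16 h at 4 °C, HRP secondary 1:5000, ECL).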

Rattus norvegicus [4] = test: Antiarthritic activity in Sprague-Dawley rat model of arthritis assessed as reduction in CFA-induced synovial hyperplasia at 20 mg/kg, ig administered daily for 28 days starting from 14 days post-immunization and measured every 3 days by H and E staining based histopathological analysis; type: functional, organism-based; settings: time 28.0 day; how it was run: as §1
RAW264.7 [5] = test: Inhibition of NF-kappaB activation in mouse RAW264.7 cells assessed as reduction in LPS-induced p65 phosphorylation at 0.5 to 2 uM preincubated for 1 hr followed by LPS stimulation and measured after 30 mins by Western blotting analysis; type: cell-based; settings: dose 0.5-2 µM, time 90.0 min; how it was run: as §2
RAW264.7 [6] = test: Anti-inflammatory activity in mouse RAW264.7 cells assessed as inhibition of LPS-induced iNOS protein expression preincubated for 1 hr followed by LPS stimulation and measured after 24 hrs by Western blot analysis; type: functional, cell-based; settings: dose 0.5-2 µM, time 25.0 hrs
How it was run: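 Cells pretreated 1 h with 0.5, 1, 2 µM, then LPS 0.5 µg/mL for 24 h. iNOS, COX-2 and β-actin detected by Western blot (RIPA lysis, PVDF, primary 16 h at 4 °C, HRP secondary, ECL). Blots representative of three separate experiments.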

COc1cc(OC)c2c(c1)C(C(O)c1ccc(OCc3ccc(F)cc3)cc1)OC2=O (stereo unspecified)
active: Activity (RAW264.7 [1]) | Activity (Rattus norvegicus [2]) | inhibition (RAW264.7 [3]) Tde | Activity (Rattus norvegicus [4]) | inhibition (RAW264.7 [5]) | inhibition (RAW264.7 [6]) Dose-dependent effect
